Bioassay records: PubChem, several laboratories
A selection: hits, their analogues and other compounds. The true share with any hit is near 6.6%.
Lung fibro prol: blocks proliferation of human lung fibroblasts; AID 719; viability, % at 10 µM; 85,000 tested, 1.1% active; LL 47 human lung fibroblast viability, ATP luminescence; active compounds read low;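 active = viability at or below 50% in the single dose screen; inactive = viability above 50%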;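 also: compound exposure lasted 72 h before the ATP readout; 100% = median luminescence of untreated cell-only wells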
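Material: human LL 47 lung fibroblast cells; quantity: 1,150 cells/well; medium: IMEM plus 15% FBS; doses: 0.1% DMSO in all compound wells; timing: overnight attachment after seeding, then 72 h compound exposure at 37 °C; detection: CellTiter-Glo luminescence; measure: % viability of median cell-only signal; controls: cell-only wells, no compound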
HUVEC inhibit: inhibitors of human endothelial cell proliferation | HUVEC proliferation, CellTiter-Glo luminescence, 72 h; active compounds read low | viability, % at 10 µM (by protocol) | 86,000 tested, 1.1% active | AID 648;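 active = viability at or below 30%; inactive = viability above 30%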;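 also: 100% = median luminescence of DMSO-only cell control wells on each plate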
H69AR growth 86K: growth inhibitors of human H69AR lung tumor cells | H69AR lung tumor viability, ATP luminescence, 72 h; active compounds read low | viability, % at 10 µM | 85,000 tested, 6% active;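 active = viability at or below 40%; inactive = viability above 40%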;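 also: multidrug resistant small cell line overexpressing MRP-1 efflux transporter; 100% = mean luminescence of untreated control wells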
Jurkat tox 60K: cytotoxicity toward Jurkat cells; Jurkat E6.1 viability, ATP luminescence, 48 h; 56,000 tested, 1.2% active; inhibition, % at 4 µM;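 active = inhibition above the mean inhibition of all tested compounds plus 3 SD, cut at about 28% in these data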
Active calls of the source: *; / = no result shown.

SMILES | Lung fibro prol | HUVEC inhibit | H69AR growth 86K | Jurkat tox 60K
COc1cc2c(=O)n(Cc3ccco3)c(=O)n(CC(=O)c3ccc(Br)cc3)c2cc1OC | 80.2 | 72.6 | 16.6* | -0.3
COc1ccc(Nc2cc(C)nc3ncnn23)c(OC)c1 | 94.8 | 90.6 | 89.9 | -8.6
CCOc1cc2nc(-c3ccc(OC)c(OC)c3)nc(N3CCOCC3)c2cc1OC | 66.1 | 6.9* | 33.0* | /
O=C(Nc1nc2ccccc2n1CCN1CCCC1)C1CCCCC1 | 93.6 | 113.6 | 85.5 | -2.7
CC(C)(C)C(C(Oc1ccc(Cl)cc1)n1cncn1)n1nnnc1C(c1cccc(Cl)c1)N1CCCCC1 (centres undefined) | 96.5 | 54.6 | 12.2* | /
CCOC(=O)N1CCC(c2cc(=O)n3[nH]c(C)c(-c4ccc(F)cc4)c3n2)CC1 | 83.5 | 6.4* | 96.4 | 2.7
Cc1ccc(N=Cc2c(O)n(-c3cc(Cl)ccc3N3CCOCC3)c(=O)c3ccccc23)cc1C | 105.9 | 106.5 | 73.8 | /
CC(=O)c1ccc(N2CCN(c3ccc(S(=O)(=O)N4CCN(C)CC4)cn3)CC2)cc1 | 96.7 | 100.6 | 103.8 | /
Cc1ccc(CN(CC(=O)NCCc2ccccc2)C(=O)CCCC(=O)Nc2cc(C)on2)cc1 | 99.5 | 91.7 | 105.3 | -1.6
COc1ccc(NC(=O)CSc2nc3ccccc3c(=O)n2CCC(=O)N2CCCCC2)cc1 | 97.9 | 79.4 | 39.6* | 1.0
CN1CCN(Cc2nc3c(c(=O)[nH]c(=O)n3C)n2CCc2ccccc2)CC1 | 100.4 | 88.7 | 86.4 | -3.2
Cn1cc(C(=O)c2ccc(Cl)cc2)cc1-c1nc2ccccc2n1C | 91.0 | 72.6 | 51.6 | 42.5*
Cc1ccc(C)n1-c1ccc(-c2nnc3n2CCCCC3)s1 | 93.6 | 105.5 | 82.8 | -4.9
Cc1[nH]c2ccccc2c1C1(O)C(=O)N(Cc2ccc3c(c2)OCO3)c2ccccc21 (centres undefined) | 80.3 | 80.5 | 13.5* | 3.0
CCOc1cc(C(=O)N2CCN(c3ccccc3)CC2)cc(OCC)c1OCC | 95.3 | 93.6 | 87.6 | 6.1
CC1CCCC(C)N1C(=O)COC(=O)c1ccc(O)cc1 (centres undefined) | 95.5 | 94.2 | 100.2 | /
COc1cc2[nH]c3c(N4CCN(c5ccccn5)CC4)ncnc3c2cc1OC | 69.4 | 44.7 | 24.3* | 23.2
CN(C)S(=O)(=O)c1ccc(C(=O)Nc2nnc(-c3ccc4c(c3)CCCC4)o2)cc1 | 71.3 | 39.5 | 27.9* | /
Cc1ccc(C(NC(=O)N2CCOCC2)=C(Cl)Cl)cc1F | 92.4 | 103.2 | 8.7* | 7.2
O=C(CN1CCN(C(=O)c2c(F)cccc2F)CC1)Nc1ccccc1F | 99.5 | 101.1 | 99.3 | -0.1
N#Cc1c(NCCCO)nc(NCc2ccccc2)c2c1CCN(Cc1ccccc1)C2 | 85.8 | 70.2 | 42.6 | 7.5
O=C(Nc1cnn(Cc2ccc(Cl)c(Cl)c2)c1)C12CC3CC(CC(C3)C1)C2 | 97.7 | 84.7 | 83.1 | /
O=C(N1CCOCC1)N1CCCN(C(=O)N2CCOCC2)CC1 | 100.2 | 91.8 | 36.1* | -2.9
O=c1c2cccnc2[nH]c(=S)n1CCC1=CCCCC1 | 76.7 | 73.9 | 38.0* | -24.2
CCOc1ccc(CCN2C(=O)C3C4C=CC(C4)C3C2=O)cc1OCC (centres undefined) | 98.7 | 97.4 | 93.2 | 5.3
SMILES | Lung fibro prol | HUVEC inhibit | H69AR growth 86K | Jurkat tox 60K
COc1ccccc1NC(=O)Cn1nnc(-c2ccccc2NC(=O)c2cccs2)n1 | 87.2 | 49.2 | 30.0* | -8.7
O=C(COC(=O)c1ccccc1OCc1ccc(Cl)cc1)NC1CC1 | 109.9 | 102.2 | 107.0 | /
CCOC(=O)c1cnn(-c2ncnc3c2cnn3Cc2ccccc2)c1N | 91.5 | 20.1* | 25.7* | 0.8
COC(=O)CSC1=C(C#N)C(c2cccc(F)c2)CC(=O)N1 (centres undefined) | 92.6 | 89.8 | 28.4* | 26.3
Cc1ccc(S(=O)(=O)N2CCCCC2)cc1C(=O)Nc1ncn[nH]1 | 99.6 | 97.9 | 102.8 | -5.9
COc1ccc(-c2nc(C#N)c(NC(C)c3ccccc3)o2)cc1OC (centres undefined) | 89.6 | 100.3 | / | 1.1
Cc1c(Cl)cccc1NC(=O)CSc1nnc(CCNC(=O)OC(C)(C)C)o1 | 96.5 | 106.0 | 93.8 | 1.3
O=Cc1ccccc1OCCOc1ccccc1C=O | 54.4 | 47.2 | 23.2* | /
CCCC1(CCC)NC(=O)N(CC(=O)Nc2ccccc2OC)C1=O | 14.9* | 96.1 | 122.5 | 8.3
Cc1ccc(C)c(NC(=S)NCc2cccn2C)c1 | 101.5 | 98.8 | 97.8 | /
CCn1c(CNc2ccc(F)cc2)nnc1SCC(=O)Nc1ccc(OC)cc1 | 89.2 | 88.5 | 94.0 | /
N#C/C(=C\c1ccc(OCc2ccccc2)cc1)C(=O)Nc1nc2c(s1)CCN(Cc1ccccc1)C2 | 17.3* | 12.6* | 21.9* | /
CC(=O)C(Sc1ncnc2c1nnn2-c1ccc(F)cc1)C(=O)N(C)C (centres undefined) | 107.0 | 88.7 | 11.6* | 5.5
CN1CCN(c2nc(-c3cccs3)cc(C(F)(F)F)n2)CC1 | 95.9 | 73.0 | 79.3 | /
COc1cccc(C(=O)Nc2cc(C)c3c(=O)oc4ccccc4c3n2)c1 | / | / | / | 2.1
Cc1nc2c(c(=O)n1CC1CCCO1)c1nc3ccccc3nc1n2CCC(C)C (centres undefined) | 89.7 | 83.6 | 93.3 | /
Cc1cc(C)c(S(=O)(=O)Nc2ccc[nH]c2=O)c(C)c1 | 87.6 | 100.2 | 87.3 | 6.2
CN(C)S(=O)(=O)c1ccc(S(=O)(=O)N(Cc2ccco2)Cc2ccccc2Cl)cc1 | 80.3 | 94.0 | 40.0* | 3.0
COc1ccc(-c2nnc(SCC(=O)N3CCN(c4ccccc4)CC3)o2)cc1OC | 93.6 | 65.9 | 14.3* | 0.8
CCc1cc2cc3c(cc2nc1SCC(=O)Nc1cc(C)on1)OCO3 | 75.3 | 42.5 | 30.0* | -11.4
O=C(c1ccccc1OCc1ccccc1Br)N1CCN(c2ncccn2)CC1 | 74.1 | 72.6 | 28.3* | -5.8
NC(=O)NC(c1ccccc1)c1cccc2ccccc12 (centres undefined) | 95.2 | 96.8 | 96.4 | /
CCN1/C(=C/c2ccc3ccccc3[n+]2CC)C=Cc2ccccc21 | 17.9* | 44.6 | 2.2* | /
Cc1cc(NC(=O)CN2CC(C)OC(C)C2)n(-c2nc3ccccc3s2)n1 (centres undefined) | 89.5 | 90.0 | 42.6 | /
CCOc1ccc2nc(N3CCC(C(=O)N4CCN(c5ccccn5)CC4)CC3)sc2c1 | 97.0 | 64.8 | 43.4 | 34.6*
SMILES | Lung fibro prol | HUVEC inhibit | H69AR growth 86K | Jurkat tox 60K
CCC/C(O)=C1\C(=O)CC(C)(C)CC1=Nc1ccc(OC)cc1OC | 57.1 | 59.8 | 21.4* | 86.5*
Cc1ccc2oc(-c3cccc(NC(=O)c4cc(-n5cnnc5)ccc4Cl)c3)nc2c1 | 51.3 | 58.1 | 10.7* | /
CCCC/C(O)=C1\C(=O)CC(C)(C)CC1=Nc1ccccc1OC | 92.9 | 107.3 | 32.9* | /
Cc1cc(C)n(-c2nc3c(c(=O)n(Cc4ccc(Cl)c(Cl)c4)c(=O)n3C)n2C)n1 | 90.7 | 69.1 | 38.0* | 0.5
COc1ccccc1N(O)C1CC(=O)N(c2ccc(Br)cc2)C1=O (centres undefined) | 99.2 | 85.1 | 63.4 | /
O=C(CC1CCCCC1)c1c(O)c2ccccc2oc1=O | 94.7 | 3.2* | 103.6 | -3.8
COc1ccc(OC)c(N=CC2=C(O)CC(C)(C)CC2=O)c1 | 97.0 | 95.7 | 93.9 | 3.9
CN(C)c1ccc(C=Nc2ccccc2)cc1 | 103.3 | 82.7 | 105.3 | /
Cc1cc(-c2ccccc2)nc2cc(C(=O)NCCCn3ccnc3)nn12 | 89.6 | 88.6 | 42.6 | /
CC(C)CC(=O)Nc1nc2ccc(S(=O)(=O)N3CCOCC3)cc2s1 | 79.8 | 67.0 | 27.1* | /
Cc1snc(S(=O)(=O)/C(C#N)=N/Nc2ccc(C(F)(F)F)cc2)c1C#N | 88.8 | 60.8 | 93.6 | /
COc1ccccc1C(=O)NCC1CCN(c2ccc(S(=O)(=O)N3CCOCC3)cc2)CC1 | 97.5 | 95.3 | 59.6 | /
